In assay [1] the target is T1, Polyunsaturated fatty acid 5-lipoxygenase (Homo sapiens, UniProt P09917).
T1 sequence (P09917 whole entry): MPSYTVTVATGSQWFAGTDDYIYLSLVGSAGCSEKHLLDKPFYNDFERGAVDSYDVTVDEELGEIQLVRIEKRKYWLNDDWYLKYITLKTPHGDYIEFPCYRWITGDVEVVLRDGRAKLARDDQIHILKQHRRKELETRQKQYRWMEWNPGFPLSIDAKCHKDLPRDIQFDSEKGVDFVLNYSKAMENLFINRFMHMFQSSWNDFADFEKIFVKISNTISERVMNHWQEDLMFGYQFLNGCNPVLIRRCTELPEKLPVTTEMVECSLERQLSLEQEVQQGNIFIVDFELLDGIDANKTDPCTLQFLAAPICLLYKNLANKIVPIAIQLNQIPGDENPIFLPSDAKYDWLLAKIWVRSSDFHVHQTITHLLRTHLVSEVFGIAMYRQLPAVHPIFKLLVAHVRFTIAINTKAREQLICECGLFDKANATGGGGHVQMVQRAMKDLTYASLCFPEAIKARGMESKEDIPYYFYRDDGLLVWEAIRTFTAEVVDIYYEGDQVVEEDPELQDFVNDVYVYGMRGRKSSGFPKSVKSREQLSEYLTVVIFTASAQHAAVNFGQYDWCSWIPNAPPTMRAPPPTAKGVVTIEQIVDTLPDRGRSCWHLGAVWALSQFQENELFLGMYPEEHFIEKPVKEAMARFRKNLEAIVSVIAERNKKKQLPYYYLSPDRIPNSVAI
As to the kind of experiment: Inhibition of recombinant 5-lipoxygenase expressed in Escherichia coli BL21 using arachidonic acid as substrate incubated for 15 mins prior to substrate addition measured after 10 mins by HPLC analysis. In outline:
(§1)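 Compounds were first tested at 30 μM, and IC50 values were determined only for those giving at least 50% inhibition. The 5-LO assay was cell-free with HPLC read-out, and the sEH assay used a fluorescence read-out.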

In assay [2] the target is T2, Bifunctional epoxide hydrolase 2 (Homo sapiens, UniProt P34913).
T2 sequence (P34913 whole entry): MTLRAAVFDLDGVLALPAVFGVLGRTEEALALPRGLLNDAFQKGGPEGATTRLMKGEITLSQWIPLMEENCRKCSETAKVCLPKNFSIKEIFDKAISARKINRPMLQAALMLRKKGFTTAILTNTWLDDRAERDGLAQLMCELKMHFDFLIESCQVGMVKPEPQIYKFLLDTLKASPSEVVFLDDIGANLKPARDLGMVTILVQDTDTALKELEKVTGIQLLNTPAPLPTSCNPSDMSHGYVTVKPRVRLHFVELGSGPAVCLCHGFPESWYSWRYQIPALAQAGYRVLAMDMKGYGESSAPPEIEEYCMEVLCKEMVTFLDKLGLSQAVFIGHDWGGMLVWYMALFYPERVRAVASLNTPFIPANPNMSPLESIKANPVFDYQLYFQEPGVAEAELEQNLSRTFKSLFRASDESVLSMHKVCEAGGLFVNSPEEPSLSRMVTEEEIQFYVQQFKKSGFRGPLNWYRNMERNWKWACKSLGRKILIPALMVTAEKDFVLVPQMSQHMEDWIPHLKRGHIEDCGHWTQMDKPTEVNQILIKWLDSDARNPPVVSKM
In words: (§2) Inhibition of soluble epoxide hydrolase using (3-Phenyl-oxiranyl)-acetic acid cyano-(6-methoxy-naphthalen-2-yl)-methyl ester) as substrate incubated for 15 mins prior to substrate addition measured every min for 15 mins by fluorometry. The gist of the method: as §1

The target in assay [3] is T3, Bifunctional epoxide hydrolase 2 (Homo sapiens) (UniProt P34913).
T3 sequence (whole entry): T2 sequence (P34913 whole entry)
The description is as §2. The gist of the method:
as §1

Calls of active or inactive are those of the source. The calls are words filed in the database; no cut-off is given here.

The source of these data is ChEMBL document CHEMBL2034900, “Dual-target virtual screening by pharmacophore elucidation and molecular shape filtering” (ACS Med Chem Lett, 2012).

`CN(C)c1ccc(-n2nc3ccc4ccccc4c3n2)cc1`: the IC50 – broadly, the midpoint of a concentration-inhibition curve – in assay [1] stood at 2.2 µM. Turning to `COc1ccc(-c2nc3cc(C)ccc3[nH]2)cc1OC`, the IC50 in assay [1] is 36 µM; in assay [2], 3.5 µM. Take `CC(C)CC(=O)Nc1nc2c(s1)CCc1ccccc1-2`: the IC50 in assay [1] was 16 µM. With `COc1cccc(CNc2nc3ccccc3n2C)c1O`, the half-maximal inhibitory concentration (IC50) in assay [1] was determined as 7.6 µM. In assay [3], the inhibition result was “inactive”. Regarding `COc1ccc(CC(=O)Nc2ccc(C)cc2)cc1OC`, the 50% inhibitory concentration (IC50) in assay [2] is 21 µM. `Cn1nnc2cc(NC(=O)NCCC3=CCCCC3)ccc21` displayed a half-maximal inhibitory concentration (IC50) in assay [2] of 0.47 µM.

On to `COc1ccc(/C=N/Nc2nc3ccccc3[nH]2)cc1OC`, for which the IC50 in assay [1] stood at 8.1 µM. `COc1ccc(-c2nc3cc(C)ccc3o2)cc1OC`: the IC50 in assay [1] was determined as 2.7 µM. For the same compound, in assay [3], the inhibition result is “inactive”. The compound `COc1ccc(NC(=O)c2cccc(-n3cnnn3)c2)cc1` displayed an IC50 in assay [2] of 1.6 µM.
